Measured values as given in ChEMBL document CHEMBL1145058, “Hydroxyurea analogues as kinetic and mechanistic probes of the nitric oxide producing reactions of hydroxyurea and oxyhemoglobin” (J Med Chem, 2003).

Columns and labels:
[1] = Dissociation constant (PKa) was determined; assay type: physicochemical
[2] = Half peak chemical potential versus Ag/Agcl was determined; assay type: ADME
[3] = Nitrate production was measured with Sievers 280 nitric oxide analyzer chemiluminescence; assay type: ADME
Method in brief: (§1)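 Oxyhemoglobin reacted with hydroxyurea derivatives at 50 mM in 0.1 M sodium phosphate, pH 7.3; nitrite and nitrate products quantified by nitric oxide analyzer chemiluminescence; n = 3.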

[4] = Nitrite production was measured with Sievers 280 nitric oxide analyzer chemiluminescence; assay type: ADME; method in brief: as §1
[5] = Apparent rate constant was determined; assay type: ADME
Method in brief: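 Adult human oxyhemoglobin (70 μM in heme; also HbS) in 0.1 M sodium phosphate, pH 7.3, mixed with hydroxyurea derivative at 50 mM (5 mM for one poorly soluble analogue), 25 °C under air. UV-visible absorption recorded every 5 min for up to 12 h. Apparent first-order rate constant in min^-1 derived from the spectral kinetics; mean ± SD, n = 3.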

Structure (SMILES)	pKa [1]	Ep2/2 [2] [mV]	Nitrate [3] [µM]	Nitrite [4] [µM]	rate constant app [5] [min⁻¹]
CCCCNC(=O)NO	11	693	3.5	2.4	0.00856
O=C(NO)Nc1ccccc1	10.3	433	26.1	7.3	0.0624
CCN(CC)C(=O)NO	10.8	705	18.5	6.1	0.00226
CONC(N)=O	–	–	0	0	–
NC(=O)NO [HYDROXYUREA]	10.7	948	25.1	9.4	0.000754
CN(O)C(N)=O	9.95	588	7.5	6.3	0.0393
COc1ccc(NC(=O)NO)cc1	10.2	560	–	–	0.00194
